Publication PMC6198128 (Redox Biology, 2018)
Values joined by “and” are separate entries in the source; they are usually repeats but may differ in a detail not shown here. Equal values may be shown once. Read-outs that look alike come from different tables or passages of the source.

Assays:
[1] = tested on: HSC-3 (human oral squamous cell carcinoma); assay: Alamar blue cytotoxicity assay, HSC-3; type: cell-based; details: read-out: IC50 in µM
[2] = tested on: MCF-7 (human breast carcinoma); assay: Alamar blue cytotoxicity assay, MCF-7; type: cell-based; details: read-out: IC50 in µM
[3] = tested on: MRC-5 (human lung fibroblast); assay: Alamar blue cytotoxicity assay, MRC-5; type: cell-based; details: read-out: IC50 in µM
HL-60 cells [4] = type: cell-based, human
caspase-3 in HL-60 cells = assay: Caspase-3 colorimetric activation assay; type: cell-based, human; details: HL-60, DEVD-pNA substrate, 48 h, p < 0.05; DOX 2 µM
How it was run: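 HL-60 cells were treated with test compound and lysed, and caspase-3 activity was read with a colorimetric kit using DEVD-pNA substrate, with absorbance at 405 nm. Total protein was measured by Bradford, and activity was expressed as specific activity per 10 mg protein. Data are mean ± S.E.M., with ANOVA and Student–Newman–Keuls test (p < 0.05) against vehicle.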

[5] = tested on: SCC-9 (human oral squamous cell carcinoma); assay: Alamar blue cytotoxicity assay, SCC-9; type: cell-based; details: Homo sapiens, SCC-9, 72 h, read-out: IC50 in µM
[6] = tested on: HepG2 (human hepatocellular carcinoma); assay: Alamar blue cytotoxicity assay, HepG2; type: cell-based; details: read-out: IC50 in µM
[7] = tested on: HL-60 (human promyelocytic leukemia); assay: Alamar blue cytotoxicity assay, HL-60; type: cell-based; details: read-out: IC50 in µM
[8] = tested on: K-562 (human chronic myelogenous leukemia); assay: Alamar blue cytotoxicity assay, K-562; type: cell-based; details: read-out: IC50 in µM
HL-60 cells [9] = assay: Mitochondrial transmembrane potential; type: cell-based, human; details: HL-60, rhodamine 123, 24 h, p < 0.05; DOX 2 µM, OXA 2.5 µM
How it was run: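 HL-60 cells were grown in RPMI-1640 with 10% FBS, 2 mM L-glutamine and 50 µg/mL gentamycin at 37 °C, 5% CO2. After treatment, cells were loaded with rhodamine 123 (5 µg/mL) for 15 min at 37 °C in the dark and washed in saline.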

HL-60 cells [10] = type: cell-based, human; details: for apoptotic cells (annexin V-FITC/PI): HL-60, 24 and 48 h, p < 0.05, DOX 2 µM, OXA 2.5 µM; for effect of pretreatment on complex-induced apoptosis: HL-60, 2 h pretreatment (5 mM NAC or 5 µM inhibitor), then 4 µM complex for 48 h
B16-F10 (mouse melanoma) = assay: Alamar blue cytotoxicity assay, B16-F10; type: cell-based; details: read-out: IC50 in µM
[11] = tested on: PBMC (human peripheral blood mononuclear cells); assay: Alamar blue cytotoxicity assay, PBMC; type: cell-based; details: 72 h, read-out: IC50 in µM
calf thymus DNA (ctDNA) = assay: DNA intercalation assay; type: binding; details: cell-free, 15 µg/mL ctDNA, 1.5 µM ethidium bromide; complex 5, 10 and 20 µM; doxorubicin 10 µM
How it was run: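 Ethidium bromide displacement from calf thymus DNA in saline: 15 µg/mL ctDNA, 1.5 µM ethidium bromide, test compound at 5, 10 and 20 µM. Vehicle (0.1% DMSO) was the negative control and doxorubicin (10 µM) the positive control. Fluorescence was read at excitation 320 nm and emission 600 nm. Lower fluorescence was taken as intercalation.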

[12] = tested on: HCT116 (human colon carcinoma); assay: Alamar blue cytotoxicity assay, HCT116; type: cell-based; details: read-out: IC50 in µM
HL-60 cells [13] = assay: Internucleosomal DNA fragmentation and cell cycle distribution; type: cell-based, human
How it was run: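 After 24 or 48 h treatment, HL-60 cells were permeabilized and stained with propidium iodide, and DNA content was measured by flow cytometry. 10^4 events were recorded per sample with debris excluded. Sub-G0/G1 was taken as internucleosomal DNA fragmentation, alongside G0/G1, S and G2/M fractions. Doxorubicin and oxaliplatin were positive controls; ANOVA with Student–Newman–Keuls test.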

HL-60 cells [14] = assay: Morphological analysis; type: cell-based, human; details: 24 and 48 h, DOX 2 µM, OXA 2.5 µM; for cell morphology: HL-60, May-Grunwald-Giemsa; for forward light scatter (FSC) / side scatter (SCC): HL-60, flow cytometry
How it was run: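 HL-60 cells were treated for 24 and 48 h, then stained with May-Grunwald-Giemsa and examined by light microscopy. In parallel, forward and side light scatter were quantified by flow cytometry, recording 10^4 events per sample with debris excluded. Vehicle was the negative control, with doxorubicin and oxaliplatin as positive controls.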

[15] = tested on: eight cancer cell lines (HL-60, K-562, HCT116, MCF-7, HepG2, HSC-3, SCC-9 and B16-F10); assay: Alamar blue cytotoxicity assay, panel of cancer cell lines; type: cell-based; details: not cytotoxic at the concentrations tested, 72 h
How it was run: (§1)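 Human and mouse cell lines plus primary human PBMC (donor informed consent) grown in RPMI-1640 with 10% FBS, 2 mM L-glutamine and 50 μg/mL gentamycin at 37 °C, 5% CO2. Cells were mycoplasma-checked and >90% trypan-blue viable at start. Vehicle served as negative control; doxorubicin, oxaliplatin and piplartine were positive controls. Effect was taken as % of control absorbance, with IC50 and 95% CI from nonlinear regression.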

[16] = tested on: non-cancer cells (MRC-5 and PBMC); assay: Alamar blue cytotoxicity assay, non-cancer cells; type: cell-based, human; details: not cytotoxic at the concentrations tested, 72 h
How it was run: as §1

[17] = HL-60, 2 µM, 24 h of incubation
[18] = HL-60, 2 µM, 48 h of incubation
[19] = HL-60, 2.5 µM, 24 h of incubation
[20] = HL-60, 2.5 µM, 48 h of incubation

Molecule `COc1cccc2c1C(=O)c1c(O)c3c(c(O)c1C2=O)C[C@@](O)(C(=O)CO)C[C@@H]3O[C@H]1C[C@H](N)[C@H](O)[C@H](C)O1` [DOX, Doxorubicin] has an IC50 ([1]; Homo sapiens, HSC-3, 72 h) of 0.3 µM, an IC50 ([2]; Homo sapiens, MCF7, 72 h) of 1.1 µM and an IC50 ([3]; Homo sapiens, MRC5, 72 h) of 1.5 µM. For the same molecule, the “reduction of the number of viable cells” value (HL-60 cells [4]) was 57.1% and 87.9%, the caspase-3 activation (caspase-3 in HL-60 cells) was “caused caspase-3 activation” and the IC50 [5] was 0.5 µM. For the same molecule, the IC50 ([6]; Homo sapiens, HepG2, 72 h) was 0.1 µM, the IC50 ([7]; Homo sapiens, HL-60, 72 h) was 0.3 µM and the IC50 ([8]; Homo sapiens, K562, 72 h) was 0.3 µM. For the same molecule, the mitochondrial transmembrane potential (HL-60 cells [9]) was “reduced the mitochondrial transmembrane potential”, the “apoptotic cells (annexin V-FITC/PI)” value (HL-60 cells [10]) was “increase in apoptotic cells” and the IC50 (B16-F10 (mouse melanoma); Mus musculus, B16-F10, 72 h) was 0.1 µM. The IC50 ([11]; Homo sapiens, PBMC) was 5.1 µM, the “ethidium bromide fluorescence (displacement from ctDNA)” value (calf thymus DNA (ctDNA)) was “reduced the fluorescence intensity of ethidium bromide” and the IC50 ([12]; Homo sapiens, HCT-116, 72 h) was 0.1 µM. For the same molecule, the “DNA content (%) G0/G1” value (HL-60 cells [13]; [17]) was 19.9 ± 2.5 %, the “DNA content (%) G2/M” value (HL-60 cells [13]; [17]) was 8.9 ± 1.5% and the “DNA content (%) S” value (HL-60 cells [13]; [17]) was 6.6 ± 1.6 %. For the same molecule, the “DNA content (%) Sub-G0/G1” value (HL-60 cells [13]; [17]) was 57.2 ± 2.5 %, the “DNA content (%) G0/G1” value (HL-60 cells [13]; [18]) was 21.9 ± 3.0 % and the “DNA content (%) G2/M” value (HL-60 cells [13]; [18]) was 3.8 ± 0.9 %. For the same molecule, the “DNA content (%) S” value (HL-60 cells [13]; [18]) was 6.5 ± 0.6 %, the “DNA content (%) Sub-G0/G1” value (HL-60 cells [13]; [18]) was 65.5 ± 2.8 % and the cell morphology (HL-60 cells [14]) was “cell shrinkage, chromatin condensation and nuclear fragmentation”. For the same molecule, the “forward light scatter (FSC)” value (HL-60 cells [14]) was “decrease in FSC” and the “side scatter (SCC)” value (HL-60 cells [14]) was “transient increase in SCC”.

Work on `O=C1[O][Pt]2([NH][C@@H]3CCCC[C@H]3[NH]2)[O]C1=O` [OXA, oxaliplatin] yielded an IC50 ([1]; HSC-3, alamar blue, 72 h) of 3.1 µM, an IC50 ([2]; MCF-7, alamar blue, 72 h) of 5.7 µM and an IC50 ([3]; MRC-5 non-cancer cells, alamar blue, 72 h) of 1.3 µM. For the same molecule, the “reduction of the number of viable cells” value (HL-60 cells [4]) was 35.6% and 67.7%, the IC50 ([6]; HepG2, alamar blue, 72 h) was 2.2 µM and the IC50 ([7]; HL-60, alamar blue, 72 h) was 0.6 µM. For the same molecule, the IC50 ([8]; K-562, alamar blue, 72 h) was 1 µM, the mitochondrial transmembrane potential (HL-60 cells [9]) was “reduced the mitochondrial transmembrane potential” and the “apoptotic cells (annexin V-FITC/PI)” value (HL-60 cells [10]) was “increase in apoptotic cells”. It also gave an IC50 (B16-F10 (mouse melanoma); B16-F10, alamar blue, 72 h) of 2.2 µM, an IC50 ([11]; PBMC non-cancer cells, alamar blue) of 9.4 µM and an IC50 ([12]; HCT116, alamar blue, 72 h) of 4.1 µM. The “DNA content (%) G0/G1” value (HL-60 cells [13]; [19]) was 29.1 ± 2.4 %, the “DNA content (%) G2/M” value (HL-60 cells [13]; [19]) was 28.1 ± 2.6 % and the “DNA content (%) S” value (HL-60 cells [13]; [19]) was 12.6 ± 2.5%. For the same molecule, the “DNA content (%) Sub-G0/G1” value (HL-60 cells [13]; [19]) was 20.7 ± 2.9 %, the “DNA content (%) G0/G1” value (HL-60 cells [13]; [20]) was 42.9 ± 2.8% and the “DNA content (%) G2/M” value (HL-60 cells [13]; [20]) was 23.4 ± 2.6 %. The “DNA content (%) S” value (HL-60 cells [13]; [20]) was 13.2 ± 0.8%, the “DNA content (%) Sub-G0/G1” value (HL-60 cells [13]; [20]) was 24.8 ± 1.9 % and the cell cycle effect (HL-60 cells [13]; HL-60, 2.5 µM, p < 0.05) was “cell cycle arrest at the phase G2/M”. The cell morphology (HL-60 cells [14]) was “cell shrinkage, chromatin condensation and nuclear fragmentation”, the “forward light scatter (FSC)” value (HL-60 cells [14]) was “decrease in FSC” and the “side scatter (SCC)” value (HL-60 cells [14]) was “transient increase in SCC”.

With `O=[N+]([O-])c1ccc(-c2nc(-c3ccncc3)c(-c3ccc(F)cc3)[nH]2)cc1` [PD 169316] the “effect of pretreatment on complex-induced apoptosis” value (HL-60 cells [10]) was “reduced the complex-induced apoptosis”.

Molecule `COc1cc(/C=C/C(=O)N2CCC=CC2=O)cc(OC)c1OC` [PIP, Piplartine] has an IC50 ([1]; Homo sapiens, HSC-3, 72 h) of 14.1 µM, an IC50 ([2]; Homo sapiens, MCF7, 72 h) of 10.3 µM and an IC50 ([3]; Homo sapiens, MRC5, 72 h) of 17.3 µM. For the same molecule, the IC50 [5] was 16.5 µM, the IC50 ([6]; Homo sapiens, HepG2, 72 h) was 6.3 µM and the IC50 ([7]; Homo sapiens, HL-60, 72 h) was 14.1 µM. The IC50 ([8]; Homo sapiens, K562, 72 h) was 18.6 µM, the IC50 (B16-F10 (mouse melanoma); Mus musculus, B16-F10, 72 h) was 10.6 µM and the IC50 ([11]; Homo sapiens, PBMC) was 34.2 µM. It also gave an IC50 ([12]; Homo sapiens, HCT-116, 72 h) of 5.4 µM.

For `N#CC(=C(/N)Sc1ccccc1N)/C(C#N)=C(/N)Sc1ccccc1N` [U-0126], the “effect of pretreatment on complex-induced apoptosis” value (HL-60 cells [10]) was “reduced the complex-induced apoptosis”.

Molecule `[Cl][Pt][Cl].c1ccc(P(c2ccccc2)c2ccccc2)cc1.c1ccc(P(c2ccccc2)c2ccccc2)cc1` [cis-[PtCl2(PPh3)2]] has an IC50 [15] greater than 31.6 µM and an IC50 [16] greater than 31.6 µM.
